Data: ChEMBL document CHEMBL5154854, “Identification of a Vitamin-D Receptor Antagonist, MeTC7, which Inhibits the Growth of Xenograft and Transgenic Tumors In Vivo” (J Med Chem, 2022)
Active and inactive are the calls of the source. No cut-off for these calls is given here.

How the values were obtained:
[1] = system: 2008; assay: Cytotoxicity against human 2008 cells assessed as reduction in cell viability incubated for 24 hrs by MTS assay; type: functional, cell-based; details: dose 0.25-1.25 µM, DDE = dose-dependent effect
Procedure, shortened: (§1)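 Ovarian lines seeded 5,000 cells/well, attached overnight, treated 24 h in complete medium (DMSO ≤0.2%); MTS reagent 1:10 in fresh RPMI 2–4 h, absorbance 490 nm; triplicate, % of DMSO-treated cells.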

[2] = target: T1, Vitamin D3 receptor (Homo sapiens) (UniProt P11473); assay: Antagonist activity at VDR LBD (unknown origin) using Alexa Fluor 647-labeled SRC2-3 as substrate incubated for 2 hrs in presence of calcitriol by fluorescence polarization assay; details: filed as antagonist
T1 sequence (whole entry): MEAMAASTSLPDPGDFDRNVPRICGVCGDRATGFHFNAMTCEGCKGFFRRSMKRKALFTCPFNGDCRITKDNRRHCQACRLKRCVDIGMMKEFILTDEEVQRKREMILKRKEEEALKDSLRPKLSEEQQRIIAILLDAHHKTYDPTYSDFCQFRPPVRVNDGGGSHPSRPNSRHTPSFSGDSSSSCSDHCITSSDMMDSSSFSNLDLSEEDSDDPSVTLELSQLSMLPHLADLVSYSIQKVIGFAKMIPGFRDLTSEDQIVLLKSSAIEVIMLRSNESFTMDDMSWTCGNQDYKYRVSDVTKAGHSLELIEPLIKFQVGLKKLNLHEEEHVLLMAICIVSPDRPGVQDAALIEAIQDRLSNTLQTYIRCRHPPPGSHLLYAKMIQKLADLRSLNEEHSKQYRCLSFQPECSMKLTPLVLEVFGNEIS
Procedure, shortened: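 VDR-LBD (0.1 μM) with Alexa Fluor 647-labelled SRC2-3 (17.5 nM) and 10 nM 1,25(OH)2D3 in 25 mM PIPES, 50 mM NaCl, 0.01% NP-40, pH 6.75. Compounds were serially diluted 1:2 from 10 mM DMSO stocks and incubated 2 h. Polarization was read at 635/685 nm. Three independent experiments in quadruplicate; IC50 by variable-slope nonlinear regression.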

[3] = system: 2008; assay: Induction of apoptosis in human 2008 cells assessed as cleaved PARP1 expression levels at 250 nM incubated for 18 hrs by western blot analysis (reference value: 4%); type: functional
[4] = Anti-tumor activity against human SK-OV-3 cells xenografted in nude mouse assessed as animal survival at 10 mg/kg, ip measured upto 36 days; details: SK-OV-3, 864 h
[5] = target: T1, Vitamin D3 receptor (Homo sapiens); assay: Antagonist activity at VDR in human BE2C cells assessed as reduction in MYCN expression at 1 uM incubated for 24 hrs by western blot analysis relative to control; type: cell-based; details: filed as antagonist
Procedure, shortened: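 BE(2)-C cells given 1 μM for 24 h; immunoblot with β-actin or α-tubulin loading control; normalized densitometry.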

[6] = Toxicity in TH-MYCN +/+ transgenic neuroblastoma 129x1/SvJ.Tg (TH-MYCN)41Waw/Nci mouse model assessed as effect on CD8+ cells population at 10 mg/kg, ip qd by flow cytometry; type: organism-based; details: in vivo
Procedure, shortened: (§2)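 Immune cells isolated from TH-MYCN tumor-bearing mice treated with vehicle or compound; CD45+, CD4+, CD8+, macrophage, patrolling monocyte/DC and CD11b+ populations quantified by flow cytometry with characterized markers.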

[7] = system: LA-N-5; assay: Cytotoxicity against human LA-N-5 cells assessed as reduction in cell viability incubated for 48 hrs by MTS assay; type: functional, cell-based; details: dose 0.1-10 µM, DDE = dose-dependent effect
Procedure, shortened: (§3)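 Neuroblastoma lines seeded 5,000 cells/well, attached overnight, treated 48 h in complete medium (DMSO ≤0.2%); MTS reagent 1:10 in fresh RPMI 2–4 h, absorbance 490 nm.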

[8] = system: Caov-3 cell line; assay: Cytotoxicity against human Caov-3 cell line assessed as reduction in cell viability incubated for 24 hrs by MTS assay; type: functional, cell-based; details: dose 0.25-1.25 µM, DDE = dose-dependent effect; procedure, shortened: as §1
[9] = Toxicity in TH-MYCN +/+ transgenic neuroblastoma 129x1/SvJ.Tg (TH-MYCN)41Waw/Nci mouse model assessed as effect on CD45+ cells population at 10 mg/kg, ip qd by flow cytometry; type: organism-based; details: in vivo; procedure, shortened: as §2
[10] = system: Mus musculus; assay: Anti-tumor activity against tumor cells in TH-MYCN +/+ neuroblastoma 129x1/SvJ.Tg (TH-MYCN)41Waw/Nci mouse model assessed as reduction in tumor volume administered intraperitoneally measured on day 7 by ultrasound imaging analysis; type: functional, organism-based; details: route ip, time 7.0 day, DDE = dose-dependent effect
Procedure, shortened: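 Homozygous TH-MYCN+/+ mice (129×1/SvJ background, genotyped) with spontaneous neuroblastoma dosed IP, vehicle n = 7, 10 mg/kg n = 8, six treatments; a 100 mg/kg group got three. Tumor burden by abdominal ultrasound under 1–3% isoflurane; tumors excised and weighed at end; groups compared by t-test.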

[11] = system: SH-EP1; assay: Cytotoxicity against human SH-EP1 cells assessed as reduction in cell viability incubated for 48 hrs by MTS assay; type: functional, cell-based; details: dose 0.1-10 µM, DDE = dose-dependent effect; procedure, shortened: as §3
[12] = system: PANC-1; assay: Anti-tumor activity against human PANC-1 cells xenografted in NSG mouse assessed as reduction in tumor growth at 10 mg/kg, ip measured on day 12; type: functional, organism-based; details: time 12.0 day
Procedure, shortened: (§4)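 NSG mice implanted subcutaneously with 1 million D283, PANC-1 or BXPC-3 cells in matrigel/DMEM 1:1; once palpable, 10 mg/kg IP M–F vs vehicle; volume (length × width2)[…], % change; endpoint 2000 mm3; tumors excised and weighed; unpaired t-test.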

[13] = system: SK-OV-3; assay: Anti-tumor activity against human SK-OV-3 cells xenografted in nude mouse assessed as reduction in tumor growth at 10 mg/kg, ip measured for 1 to 39 days; details: time 1-39 day
[14] = Toxicity in TH-MYCN +/+ transgenic neuroblastoma 129x1/SvJ.Tg (TH-MYCN)41Waw/Nci mouse model assessed as effect on CD4+ cells population at 10 mg/kg, ip qd by flow cytometry; type: organism-based; details: in vivo; procedure, shortened: as §2
[15] = system: Mus musculus; assay: Downregulation of VDR expression in tumor of NSG mouse xenografted with human SK-OV-3 cells at 10 mg/kg, ip by confocal microscopy based immunohistochemistry analysis; type: functional, organism-based
[16] = system: ES-2; assay: Anti-tumor activity against human ES2 cells xenografted in NSG mouse assessed as reduction in tumor volume at 10 mg/kg, ip measured upto 30 days; type: functional, organism-based; details: time <= 30.0 day
Procedure, shortened: (§5)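 NSG mice, 6–8 weeks, injected subcutaneously in right flank with ES2 (250,000) or SH-SY5Y/BE(2)C (1 million) cells in cold matrigel/serum-free RPMI 1:1. Once palpable, 10 mg/kg IP M–F vs vehicle; volume (length × width2)[…]; BE(2)C and ES2 monitored alternate days; endpoint 2000 mm3; % change in volume, t-test.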

[17] = system: SH-SY5Y; assay: Anti-tumor activity against human SH-SY5Y cells xenografted in NSG mouse assessed as reduction in tumor volume at 10 mg/kg, ip measured for 5 to 10 days; type: functional, organism-based; details: time 5-10 day; procedure, shortened: as §5
[18] = system: BXPC-3; assay: Anti-tumor activity against human BXPC-3 cells xenografted in NSG mouse assessed as reduction in tumor growth at 10 mg/kg, ip measured on day 18; type: functional, organism-based; details: time 18.0 day; procedure, shortened: as §4
[19] = system: Kelly; assay: Cytotoxicity against human Kelly cells assessed as reduction in cell viability incubated for 48 hrs by MTS assay; type: functional, cell-based; details: dose 0.1-10 µM, DDE = dose-dependent effect; procedure, shortened: as §3
[20] = Toxicity in TH-MYCN +/+ transgenic neuroblastoma 129x1/SvJ.Tg (TH-MYCN)41Waw/Nci mouse model assessed as effect on CD11b+ cells population at 10 mg/kg, ip qd by flow cytometry; type: organism-based; details: in vivo; procedure, shortened: as §2
[21] = target: T1, Vitamin D3 receptor (Homo sapiens); assay: Antagonist activity at VDR in human 2008 cells assessed as suppression of RXR-alpha expression at 250 nM incubated for 18 hrs by western blot analysis relative to control; type: cell-based; details: filed as antagonist
Procedure, shortened: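 2008 ovarian cancer cells exposed 250 nM, 18 h; immunoblot with loading control (GAPDH for RXR-α, α-tubulin for Importin-4); band densitometry normalized to loading control.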

For CC(C)CCC[C@@H](C)[C@H]1CC[C@@H]2[C@]1(C)CCC1[C@]23C=C[C@]2(C[C@@H](OC(=O)CBr)CC[C@]12C)n1c(=O)n(C)c(=O)n13 (stereo partly specified), which Activity [1] is on record?
The Activity was “Dde”.

And the Activity [2]?
The Activity was 2.9 µM.

What about the Activity [3] of the same compound?
Its Activity is 22.8%.

And the survival at 10 mg/kg [4]?
The survival at 10 mg/kg was 100%.

What about the fold change (FC) [5] of the same compound?
The fold change (FC) was 0.68.

And the Activity [6]?
The Activity was “Non-Toxic”.

What about the Activity [7] of the same compound?
Its Activity is “Dde”.

And the Activity [8]?
The Activity was “Dde”.

And the Activity [9]?
Its Activity is “Non-Toxic”.

What about the Activity [10] of the same compound?
Its Activity is “Dde”.

And the Activity [11]?
Its Activity is “Dde”.

What about the Activity [12] of the same compound?
Its Activity is “Active”.

And the Activity [13]?
Its Activity is “Active”.

What about the Activity [14] of the same compound?
Its Activity is “Non-Toxic”.

And the inhibition [15]?
The inhibition was “Active”.

And the Activity [16]?
Its Activity is “Active”.

And the Activity [17]?
The Activity was “Active”.

What about the Activity [18] of the same compound?
The Activity was “Active”.

What about the Activity [19] of the same compound?
Its Activity is “Dde”.

What about the Activity [20] of the same compound?
The Activity was “Non-Toxic”.

And the fold change (FC) [21]?
Its fold change (FC) is 0.29.
